A short description of test [1]: inhibitors of TNFa-induced NFkB p65 translocation, primary screen, imaging, HUVEC, MLSMR starter and 10KST1 sets (AID 438;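 active = inhibition above 20% together with a positive visual image hit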;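 note: compound added about 3h40 before a 20 min TNFalpha stimulation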;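 for inhibition: signal is the nuclear over cytoplasmic p65 intensity ratio per well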). To be noted: HUVEC TNFa-induced p65 nuclear translocation; cell count: measured here: nuclei count (cytotoxicity indicator), at 2.08 µM; inhibition: at 2 µM, stronger effect = higher value, 0% TNFa-plus-vehicle, 100% no-TNFa wells.
Test [2] is described as follows: inhibitors of E-selectin induction by TNFa, primary screen, imaging, HUVEC, immunofluorescence, MLSMR starter and 10KST1 sets (AID 487;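 active = visually confirmed hit in the image check and inhibition above 20%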;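 for inhibition: signal is fraction of cell area covered by stained E-selectin grains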;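 for nuclei count: 100% = median nuclei count of all wells on the same plate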). To be noted: HUVEC TNFalpha-induced E-selectin immunofluorescence imaging, at 2 µM; inhibition: stronger effect = higher value; nuclei count: measured here: cell number, toxicity.
Test [3] is described as follows: DUSP6 inhibitors restoring Erk phosphorylation by chemical complementation, primary imaging in DUSP6-transfected HeLa (AID 609;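 active = compounds giving at least 50% inhibition in the cell-based MKP-3 phosphatase rescue imaging test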;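 for inhibition: phospho-Erk level distribution per well compared with pooled transfected vehicle control wells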). Conditions: HeLa MKP-3 transfected, phospho-Erk imaging KS statistic, at 10 µM, cells stimulated with TPA for 15 min.
In test [4] the target is Dual specificity protein phosphatase 6 (Homo sapiens) (UniProt Q16828). The description is as above. Conditions: HeLa MKP-3 transfected, phospho-Erk imaging KS statistic; at 10 µM; stronger effect = higher value; cells stimulated with TPA for 15 min.
Dual specificity protein phosphatase 6 (Homo sapiens), sequence (Q16828 whole entry, looked up): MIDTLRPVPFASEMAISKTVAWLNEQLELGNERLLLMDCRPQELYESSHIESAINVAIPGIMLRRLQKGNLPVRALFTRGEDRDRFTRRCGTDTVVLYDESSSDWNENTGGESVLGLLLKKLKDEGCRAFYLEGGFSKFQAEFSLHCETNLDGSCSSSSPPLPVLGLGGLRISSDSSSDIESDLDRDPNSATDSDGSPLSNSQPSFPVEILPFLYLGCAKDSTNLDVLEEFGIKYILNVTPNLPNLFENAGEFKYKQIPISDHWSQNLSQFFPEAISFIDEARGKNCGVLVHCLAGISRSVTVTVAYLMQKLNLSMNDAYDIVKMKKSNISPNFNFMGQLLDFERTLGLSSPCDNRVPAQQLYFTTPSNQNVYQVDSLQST
Test [5] has as its target Voltage-gated potassium channel subunit beta-2 (Rattus norvegicus) (UniProt P62483). Kind of test: KvBeta enzyme negative modulators, primary screen, biochemical, NADPH fluorescence (AID 622).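 Note: slope of raw intensity against log time taken from 70 to 1610 s.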 Conditions: recombinant KvBeta, 4-cyanobenzaldehyde reduction, at 10 µM, stronger effect = higher value.
Test [6] shares this target. Kind of test: KvBeta positive modulators, primary screen, biochemical, NADPH fluorescence (AID 623;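 active = NADPH fluorescence slope more negative than the mean of all samples by about 3 SD, 99.7% confidence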;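 note: fluorescence intensity change per second fitted from 20 to 320 s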). To be noted: Recombinant KvBeta, NADPH fluorescence decrease slope, 10 min; at 10 µM; stronger effect = lower value.
Test [7] concerns the target Muscarinic acetylcholine receptor M4 (Homo sapiens) (UniProt P08173). Kind of test: compounds altering M4/GIRK thallium flux, either direction, primary screen, M4 allosteric agonist project, cell-based, HEK293 M4/GIRK, BTC-AM (AID 625;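 active = fluorescence slope after compound addition differing from the mean of all tested samples at 99.7% confidence, mostly higher but some lower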;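 note: thallium influx through GIRK channels coupled to M4 in HEK293 cells with BTC-AM dye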). To be noted: at 10 µM, actives lie on both sides. Put shortly: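 assay system = HEK293 cells with M4 receptor and GIRK channels | medium = pH 7.3 thallium assay buffer | doses = 10 µM final, single point | timing = cells overnight at 37 °C, BTC-AM loading 1 h, reads 2 min total | signal = BTC-AM fluorescence, 1 Hz kinetic reads | read-out = post-addition slope, 15–24 s, of baseline-normalized fluorescence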

Test [8] can be described thus: inhibitors of larval lipid processing in zebrafish, primary screen, whole organism, PED6 fluorescence, gall bladder and intestine (AID 686;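 active = a full or partial loss of lipid-probe fluorescence in the fish gall bladder, intestine or both, judged by eye; inactive = no fluorescence loss, or compound toxic to the fish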;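 note: larvae 5 to 7 days old with five fish per well; signal comes from phospholipase A2 cleavage of quenched PED6 carried via bile; overnight exposure to compound and PED6 before scoring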). Conditions: Zebrafish larvae PED6 lipid processing, fluorescence scoring; screened at 20 µM (by protocol). A digest of the protocol:
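Also added: quenched phospholipase substrate PED6, 100 nM final, ingested by larvae; System: zebrafish larvae, 5-7 d; Quantity: 5 larvae per well; Compound: 20 µM single dose; Schedule: overnight compound and PED6 incubation; Read-out: visual per-well fluorescence inhibition score; Measured by: By-eye fluorescence microscopy; Medium: E3.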

Test [9] in a line: inhibitors of Chlamydomonas gravitaxis, primary screen, whole organism, Chlamydomonas reinhardtii, WT vs cilia-less mutant, absorbance, 96-well (AID 463189;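 active = inhibition at or above 50% relative to wild type and mutant plate controls; inactive = inhibition below 50%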;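 note: 0% = wild type cc124 cells in DMSO and 100% = ciliumless bld1 mutant cells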). To be noted: OD600 absorbance, 2 days, at 10 µM, stronger effect = higher value.
Where [10] appears, read: measured here: cell density z-score.
Setting [11] is: measured here: nuclear c-Myc green intensity z-score.
Where [12] appears, read: measured here: nuclear pErk red intensity z-score, stronger effect = higher value.

Active and inactive are the calls of the source.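 Rule for the calls, unless noted: active = fluorescence slope higher than the sample average by over 3 SD (cut at about -0.22 in these data, passing the limit was not always enough); inactive = the rest.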

Voltage-gated potassium channel subunit beta-2 (Rattus norvegicus), sequence (P62483 whole entry, looked up): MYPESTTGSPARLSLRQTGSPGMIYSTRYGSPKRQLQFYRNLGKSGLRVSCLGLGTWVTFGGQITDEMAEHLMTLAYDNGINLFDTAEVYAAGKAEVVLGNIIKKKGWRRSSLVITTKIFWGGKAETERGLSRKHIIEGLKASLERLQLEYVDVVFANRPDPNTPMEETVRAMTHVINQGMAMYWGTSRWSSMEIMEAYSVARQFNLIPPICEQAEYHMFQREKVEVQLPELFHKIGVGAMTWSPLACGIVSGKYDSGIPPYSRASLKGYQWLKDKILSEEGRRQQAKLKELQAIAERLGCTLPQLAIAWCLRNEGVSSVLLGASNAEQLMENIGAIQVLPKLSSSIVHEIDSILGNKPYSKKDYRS
Muscarinic acetylcholine receptor M4 (Homo sapiens), sequence (P08173 whole entry, looked up): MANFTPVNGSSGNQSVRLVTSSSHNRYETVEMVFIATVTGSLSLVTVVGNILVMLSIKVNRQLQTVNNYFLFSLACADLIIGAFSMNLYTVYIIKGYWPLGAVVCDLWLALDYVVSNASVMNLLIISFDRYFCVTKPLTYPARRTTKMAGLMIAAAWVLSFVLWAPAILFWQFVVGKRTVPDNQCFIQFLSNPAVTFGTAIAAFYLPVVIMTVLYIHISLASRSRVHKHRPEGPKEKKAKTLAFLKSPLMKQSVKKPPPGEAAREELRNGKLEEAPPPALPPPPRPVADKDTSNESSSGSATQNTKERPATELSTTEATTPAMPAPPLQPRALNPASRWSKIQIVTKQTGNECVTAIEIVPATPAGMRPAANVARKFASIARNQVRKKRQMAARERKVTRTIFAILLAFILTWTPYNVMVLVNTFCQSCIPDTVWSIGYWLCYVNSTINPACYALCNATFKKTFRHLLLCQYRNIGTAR

For the molecule `CCCOc1ccccc1C(=O)NCCCC(=O)O`, the cell count in [1] was determined as 697. Also, the inhibition is 10.3% (inactive) in [1], -31.2% (inactive) in [2], 1.63% (inactive) in [4] and 23.9% (inactive) in [9]. In addition, the nuclei count in [2] was 137%. Moreover, the z-score in [3] (setting [10]) is 0.264; in [3] (setting [11]), 0.35; in [3] (setting [12]), -1.68. Moreover, the fluorescence slope in test [5] is -0.447 (inactive); in test [7] it was 0.00573 (inactive). In addition, in test [6], the NADPH fluorescence slope was -6.8e-05 (inactive). Besides, the outcome in test [8] was inactive.

`CC1(C)CC(=O)C2=C(C1)OC(N)=C(C#N)C2C1C=CCCC1` (stereo unspecified): in [1], the cell count stood at 725. Moreover, the inhibition was -1.5% (inactive) in test [1], -74.9% (inactive) in test [2], 7.83% (inactive) in [4] and 9.73% (inactive) in test [9]. Besides, the nuclei count in test [2] was 173%. For the same molecule, the z-score in test [3] (setting [10]) was -0.465; in test [3] (setting [11]), 0.0637; in test [3] (setting [12]) it was 1.38. Besides, the fluorescence slope in test [5] is -0.43 (inactive); in test [7], 0.00473 (inactive). Besides, the NADPH fluorescence slope in test [6] is -5.1e-05 (inactive). Besides, the call in test [8] was inactive.

Regarding `CN(C)CCCNCCCCNC(=O)/C=N/O`, the cell count in test [1] is 458. Also, the inhibition in test [1] was 3.8% (inactive); in test [2], -56.6% (inactive); in test [4], 17.7% (inactive); in [9], 6.6% (inactive). For the same molecule, the nuclei count in [2] was found to be 143%. The z-score is -0.174 in test [3] (setting [10]), -0.575 in test [3] (setting [11]) and 1.08 in [3] (setting [12]). Moreover, the fluorescence slope in [5] was -0.441 (inactive); in test [7], 0.00523 (inactive). Besides, the NADPH fluorescence slope in [6] is -3.9e-05 (inactive). Besides, the molecule was called inactive in [8].

Take `COC(=O)/C(C#N)=C1/SC=C(C)N1c1ccccc1`: the cell count in [1] was determined as 611. For the same molecule, the inhibition in test [1] was 4.9% (inactive); in test [2], -42.5% (inactive); in test [4] it was -13.3% (inactive); in test [9], -8.28% (inactive). Also, the nuclei count in test [2] turned out to be 115%. The results for the z-score in [3] (setting [10]), in [3] (setting [11]) and in test [3] (setting [12]) were -0.0327, -1.23 and -0.208, respectively. Also, the fluorescence slope is -0.46 (inactive) in test [5] and 0.00543 (inactive) in [7]. The NADPH fluorescence slope in test [6] was -5.6e-05 (inactive). In test [8], the outcome was inactive.

Take `COC(=O)c1ccc(C2/C(=C(/O)c3ccc(OC)cc3)C(=O)C(=O)N2Cc2ccco2)cc1` (stereo unspecified): the cell count in test [1] was found to be 603. For the same molecule, the inhibition in [1] was -5.8% (inactive); in test [2], -47.8% (inactive); in test [4], -4.59% (inactive); in test [9] it was -8.72% (inactive). Moreover, the nuclei count in test [2] is 96.4%. The results for the z-score in [3] (setting [10]), in [3] (setting [11]) and in [3] (setting [12]) were -1.62, 0.429 and -2.41, respectively. Moreover, the fluorescence slope in test [5] was -0.4 (inactive); in test [7], 0.0058 (inactive). Also, the NADPH fluorescence slope in test [6] was 4.5e-06 (inactive). Also, the molecule was called inactive in test [8].

`C=CCOn1c(=O)c(-c2ccc(OC)cc2)[n+]([O-])c2ccccc21`: the cell count in test [1] worked out at 586. The inhibition was -10.1% (inactive) in test [1], -77.9% (inactive) in test [2], 13.9% (inactive) in test [4] and 19.7% (inactive) in test [9]. The nuclei count in test [2] was found to be 148%. Further, the z-score in [3] (setting [10]) was 0.271; in test [3] (setting [11]), 0.00215; in [3] (setting [12]) it was -0.813. In addition, the results for the fluorescence slope in test [5] and in [7] were -0.416 (inactive) and 0.00502 (inactive), respectively. Moreover, in [6], the NADPH fluorescence slope was -5.2e-05 (inactive). Besides, in [8], the result was inactive.

As to `COc1ccc(CN(C#N)c2nc(SC)nc(N(C)C)n2)cc1`, the cell count in test [1] stood at 720. The inhibition in test [1] is -0.6% (inactive); in test [2], -41.4% (inactive); in test [4], -3.95% (inactive); in test [9] it was -6.51% (inactive). Besides, in test [2], the nuclei count turned out to be 137%. The z-score in [3] (setting [10]) amounted to 0.386; in [3] (setting [11]), 1.03; in test [3] (setting [12]), 0.357. Besides, the fluorescence slope in test [5] was -0.451 (inactive); in test [7], 0.00509 (inactive). In test [6], the NADPH fluorescence slope is -4.7e-05 (inactive). Moreover, in test [8], the molecule was called inactive.

Broadly, the inhibition is the drop in the measured response relative to a control, in per cent.

Values taken from PubChem BioAssay.
